PP5 inh: inhibitors of human protein phosphatase 5 (PP5); hit rate 0.18% among 320,000; inhibition, % at 6.7 µM; purified PP5c, OMFP substrate fluorescence;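 active = inhibition above the campaign's mean inhibition across all tested compounds plus 3 SD, cut at about 9.5% in these data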
JMJD2C inh: blocks human GASC-1 demethylase activity; GST-JMJD2C(1-420) H3K9me3 demethylation, DELFIA europium; inhibition, % at 2.35 µM; hit rate 0.069% among 330,000; AID 2099;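 active = more than half of a compound's replicate wells show inhibition beyond 50%, single wells judged on their own value; inconclusive = some, but no more than half, of replicates pass 50% inhibition; inactive = no replicate passes 50% inhibition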;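 note: signal counts dimethyl H3K9 product captured on neutravidin plate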
PP1 inh: blocks human PP1-alpha phosphatase, a PP5 counter-screen | inhibition, % at 6.7 µM | hit rate 0.9% among 320,000 | AID 2235 | purified PP1alpha, OMFP fluorescence;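 active = inhibition above the mean inhibition of all tested compounds plus 3 SD, computed separately for each screening campaign, cut at about 15% in these data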
HTR2A ag: activates the mouse 5-HT2A serotonin receptor. AID 624169. hit rate 0.66% among 360,000. P35363. activation, % at 7.6 µM. CHO-K1 mHTR2A beta-arrestin complementation, luminescence; percent of 30 µM serotonin response;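 active = activation above a run cutoff, the mean activation of all tested compounds plus 3 SD, cut at about 14% in these data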
Target sequence (P35363 whole entry, looked up): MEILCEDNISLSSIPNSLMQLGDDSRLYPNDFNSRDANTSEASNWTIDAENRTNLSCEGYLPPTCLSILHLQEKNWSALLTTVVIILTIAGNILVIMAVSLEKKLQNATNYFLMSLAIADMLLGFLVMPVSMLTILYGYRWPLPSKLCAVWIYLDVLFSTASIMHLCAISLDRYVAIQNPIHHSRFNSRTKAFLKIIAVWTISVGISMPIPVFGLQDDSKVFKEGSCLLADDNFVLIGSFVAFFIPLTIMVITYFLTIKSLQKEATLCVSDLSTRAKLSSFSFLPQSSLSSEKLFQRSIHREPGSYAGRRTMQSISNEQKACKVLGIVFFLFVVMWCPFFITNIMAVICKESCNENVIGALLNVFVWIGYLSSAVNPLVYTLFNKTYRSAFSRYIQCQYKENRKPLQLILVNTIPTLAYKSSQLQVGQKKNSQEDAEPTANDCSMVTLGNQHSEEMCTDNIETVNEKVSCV
T cell modulator: T cell immune modulation candidate; response (vesicle binding), % at 7 µM; hit rate 0.068% among 330,000; 2C CD8+ T cell-vesicle binding, flow cytometry; active compounds read low;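 active = response, share of CD8 T cells binding vesicles, and their 90th percentile fluorescence all below set limits, cut at about 80% in these data, passing the limit was not always enough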;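 note: values below 100% mean blocked vesicle binding to the CD8+ T cells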
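Benchmarks: naked versus QL9-loaded vesicles / Assay system: purified 2C TCR transgenic mouse naive CD8+ T cells / Technique: high-throughput flow cytometry with anti-B7-1 and anti-CD8 staining / Timing: Cell–vesicle co-incubation 1.5 h at 37 °C, staining 20 min on ice / Read-out: percent CD8+ FL2 mean versus row control / Probe or stimulus: QL9-loaded Drosophila micro-vesicles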
PP1 confirm: confirmation of human PP1 phosphatase inhibitors; shares compounds with PP1 inh; purified PP1alpha, OMFP substrate fluorescence; inhibition, % at 6.7 µM; hit rate 52% among 1,900; AID 2358;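 active = mean PP1 inhibition above a set limit taken from the earlier primary screen, cut at about 15% in these data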
PP5 counter: counter-screen for PP1 inhibitors: human PP5 phosphatase inhibition | shares compounds with PP1 inh | purified PP5c, OMFP fluorescence | inhibition, % at 6.7 µM | hit rate 4% among 1,900;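 active = mean PP5 inhibition over triplicate wells above about 9.5% taken from the earlier PP1 screen, limit read from the data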
Of the large screens only hits and unclear results are named; the others gave an inactive call (follow-up assays come after a bar, where shown). Hits are enriched below; roughly 1.7% of the tested compounds scored in any of these assays.

COc1ccc(/C=C(\C#N)C(=O)Nc2ccc3[nH]c(=O)[nH]c3c2)cc1	none
N#Cc1ccccc1NC(=O)C1SC(=Nc2ccccc2)C(C(=O)Nc2ccc(Cl)cc2)=C1N (configuration not stated)	none
COc1ccc(NC(=S)NNc2ccc(C(=O)O)cc2)cc1	none
C#CCOCCOCCOCCNc1nc(N2CCN(C(=O)CCCCCCCCCCNC(=O)Cn3cc(C[C@@H](C)O)nn3)CC2)nc(N2CCN(C(=O)CCCCCCCCCCNC(=O)[C@@H]([C@H](C)CC)n3cc(CCCCCN)nn3)CC2)n1	PP1 inh 55 | PP1 confirm 44 | PP5 counter inactive
CCN(Cc1ccccc1)C(=O)CCCOc1ccccc1	JMJD2C inh inconclusive
N=c1n(CCN2CCCCC2)c2ccccc2n1CC(=O)c1ccc(Cl)c(Cl)c1	PP1 inh 27 | PP1 confirm inactive | PP5 counter inactive
CCCn1c(=O)c(C(=O)Nc2ncccc2C)c(O)c2ccccc21	PP1 inh 24 | PP1 confirm 21 | PP5 counter inactive
COc1ccc2c(C)c(C(=O)N3CCN(Cc4ccccc4)CC3)oc2c1	none (no result: PP5 inh, JMJD2C inh, PP1 inh)
O=C(NCc1cccs1)c1cc(-c2ccc(O)cc2)on1	none
Cc1nnc(NC(=O)c2ccc3ccccc3c2)o1	PP1 inh 19.2 | PP1 confirm inactive | PP5 counter inactive
Nc1c(C(=O)c2ccc(Br)cc2)oc2ccccc12	PP1 inh 17.7 | PP1 confirm inactive | PP5 counter inactive
Cc1ccc(CNC(=O)c2ccc3nc4[nH]c5ccccc5c4nc3c2)cc1	none (no result: PP5 inh, PP1 inh, HTR2A ag, T cell modulator)
COc1ccc(NC(=S)NC(NC(=O)c2cccc(Cl)c2)C(Cl)(Cl)Cl)c([N+](=O)[O-])c1 (configuration not stated)	PP1 inh 17.9 | PP1 confirm inactive | PP5 counter inactive
CCn1c(CSc2nc3ccccc3s2)nnc1SCC(=O)c1ccc(Cl)cc1	PP1 inh 22 | PP1 confirm inactive | PP5 counter inactive
O=C(O)C(Cc1c[nH]c2ccccc12)N1C(=O)c2ccccc2C1=O (configuration not stated)	none
O=C(O)c1ccccc1-c1nc2cc(Cl)ccc2c(=O)n1O	PP1 inh 22 | PP1 confirm 24 | PP5 counter inactive
O=C(Cn1ncn2c(cc3ccccc32)c1=O)NCCc1cccs1	none
O=C(CSc1nnc(CNC(=O)c2c(F)cccc2F)o1)NCCc1ccccc1	none
CCN(CC)S(=O)(=O)c1ccc(OCC2CCCCO2)c([N+](=O)[O-])c1 (configuration not stated)	none
O=C(CCN1N=C(c2ccccc2)CCC1=O)NC1CCCCC1	none (no result: PP5 inh, JMJD2C inh, PP1 inh, T cell modulator)
C/C(=N\NC(=O)c1ccccc1O)C1CC1	none
CC(C)Sc1nc2sc(-c3ccccc3)cc2c(=O)n1N	none (no result: JMJD2C inh)
Cc1cccc2c1[nH]c1nc(N/N=C\c3ccco3)nnc12	none (no result: HTR2A ag)
CCNc1nc(Oc2ccc(=O)n(-c3ccccc3)n2)nc(N(C)C)n1	none
COc1ccc(NC(=O)N(C)C[C@@H]2OCc3ccccc3-c3c(n(C)c4ccccc34)C(=O)N([C@H](C)CO)C[C@H]2C)c(OC)c1	none (no result: PP5 inh, JMJD2C inh, PP1 inh, T cell modulator)
Oc1c(CN2CCc3ccccc3C2)cc(Cl)c2cccnc12	PP1 inh 31 | PP1 confirm 40 | PP5 counter inactive
COc1ccc(S(=O)(=O)N2CCOC2CNC(=O)C(=O)NCc2ccc3c(c2)OCO3)cc1C (configuration not stated)	none (no result: PP5 inh, JMJD2C inh, PP1 inh, T cell modulator)
CCC(C)(C)c1ccc(OCCCC[n+]2cccc(C)c2C)c(C(C)(C)CC)c1	PP1 inh 20 | PP1 confirm inactive | PP5 counter inactive
O=C(Nc1ccc(N2CCN(C(=O)c3ccco3)CC2)cc1)c1ccc(Br)cc1	PP1 inh 21 | PP1 confirm 39 | PP5 counter inactive
O=C(O)C1C2CCC(O2)C1C(=O)Nc1cccc(F)c1 (configuration not stated)	PP5 inh 52, PP1 inh 55 (no result: HTR2A ag) | PP1 confirm inactive | PP5 counter 17

Source: PubChem (several laboratories)
